Screens (PubChem)
ERAP1 inh = blocks human ERAP1 aminopeptidase activity; hit rate 0.15% among 340,000; recombinant ERAP1, Leu-AMC fluorescence, 60 min; inhibition, % at 10.7 µM;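 active means mean replicate inhibition of at least 30%, or all replicates individually reaching that 30% level; inactive means mean below 30% and not every replicate reaching it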
S100A4 MyoIIA = blocks human S100A4 binding to myosin IIA peptide | inhibition, % at 10.7 µM | P26447 | AID 652163 | hit rate 0.14% among 360,000 | S100A4/TAMRA-MyoIIA peptide fluorescence polarization;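 active means mean inhibition of at least 70% across replicates, with every replicate also reaching that level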
Target sequence (P26447 whole entry, looked up): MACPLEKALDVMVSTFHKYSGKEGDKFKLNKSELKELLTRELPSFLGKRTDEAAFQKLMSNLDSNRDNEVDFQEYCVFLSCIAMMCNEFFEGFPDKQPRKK
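Test system – S100A4 monomer (human) · Compound – single-point compound testing · Schedule – 5 min incubation before reading · Probe or stimulus – TAMRA-labelled myosin IIA heavy-chain peptide probe, 5 nM · Benchmarks – neutral control DMSO, positive control TFP · Medium – Calcium-containing HEPES buffer, pH 7.2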
Casp6 inh = caspase-6 (human) enzyme inhibition; P55212; purified caspase-6, Z-VEID-R110 cleavage fluorescence; inhibition, % at 12.5 µM; hit rate 0.53% among 350,000; AID 686996;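 active means mean inhibition across replicates at least about 35%, with every replicate also reaching that limit, limit read from the data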
Target sequence (P55212 24-179 limits assumed): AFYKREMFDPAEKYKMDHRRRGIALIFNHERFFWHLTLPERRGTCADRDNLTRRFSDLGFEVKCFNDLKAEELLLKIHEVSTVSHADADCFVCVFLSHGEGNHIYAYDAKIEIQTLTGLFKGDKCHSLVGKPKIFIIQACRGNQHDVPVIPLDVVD
Target sequence (P55212 194-293 limits assumed): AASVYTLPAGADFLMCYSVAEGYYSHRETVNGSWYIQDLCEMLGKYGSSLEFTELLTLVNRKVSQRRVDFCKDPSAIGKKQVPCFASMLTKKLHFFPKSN
ARNT-TACC3 inh = ARNT/TACC3 interaction disruption | AID 623870 | Q9Y6A5 | AlphaScreen His-ARNT PAS-B/GST-TACC3 binding, luminescence; TACC3 fragment carries E629A point mutation | inhibition, % at 9.99 µM | hit rate 0.66% among 390,000;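 active means mean inhibition of replicates at least 50% and at least half of replicates each reaching 50%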
rRNA inh HTS = inhibits bacterial ribosomal RNA function over humanized ribosomes; E. coli WT GFP vs humanized-ribosome RFP mutants, fluorescence, 24 h; hits give low values; DMSO median 0, no signal -100; GFP signal change (wild-type ribosome), % (no concentration beside the values); hit rate 1.6% among 350,000; AID 720706;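 active means significant combined selectivity score with lowered wild-type GFP, culture density cut under 30%, mutant RFP and density less affected; inactive means any of these conditions unmet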
PGC1a acetyl inh = modulators of PGC1a acetylation. U2OS PGC1a acetylation, AlphaScreen anti-acetyl-lysine; with virally co-expressed GCN5 acetyltransferase. AID 651687. inhibition, % at 15.6 µM. hit rate 0.17% among 350,000;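 active means every replicate shows inhibition of at least 40%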
Each line names hits and unclear results; the compound was inactive in the other large screens; ! = a repeat was not active. This is a sample that favours compounds with a hit; in the whole collection about 2.4% have one here.

Cc1ccc(CSc2nnc(CCNC(=O)OC(C)(C)C)o2)cc1	rRNA inh HTS -24.9
Cc1nnc2sc(SCC(=O)Nc3cccc(Cl)c3)nn2c1=O	ARNT-TACC3 inh 64.7
O=C(C[C@H]1C=C[C@@H](NC(=O)Nc2cc(F)ccc2F)[C@@H](CO)O1)Nc1ccc(-c2ccccc2)cc1	none (no result: ARNT-TACC3 inh)
COC(=O)C[C@@H]1CC[C@@H]2[C@H](COc3ccc(NC(=O)c4cnccn4)cc3C(=O)N2C)O1	none (no result: ERAP1 inh, S100A4 MyoIIA, Casp6 inh, ARNT-TACC3 inh)
COc1ccccc1S(=O)(=O)N(C)C[C@H]1Oc2cc(Br)ccc2S(=O)(=O)N([C@H](C)CO)C[C@H]1C	rRNA inh HTS -34.0!
C[C@@H]1CN([C@@H](C)CO)C(=O)Cc2cc(NC(=O)CCCCCC(=O)Nc3ccccc3N)ccc2O[C@H]1CN(C)S(=O)(=O)c1cccs1	none (no result: ERAP1 inh, S100A4 MyoIIA, Casp6 inh)
C[C@@H]1CN([C@H](C)CO)C(=O)c2cc(NC(=O)CCCCCC(=O)Nc3ccccc3N)ccc2O[C@@H]1CN(C)C(=O)Nc1ccc(F)cc1	none (no result: ARNT-TACC3 inh)
O=C1CC(SC(=S)C2CCCC2=O)C(=O)N1 (stereo unspecified)	Casp6 inh 49.2 (no result: ARNT-TACC3 inh, PGC1a acetyl inh)
COc1cccc(S(=O)(=O)Nc2ccc3c(c2)[C@H]2C[C@@H](CC(=O)NCc4cccc(F)c4)O[C@H](CO)[C@H]2O3)c1	none
CC(NS(=O)(=O)OCC(Cl)(Cl)Cl)c1ccc(Br)cc1 (stereo unspecified)	rRNA inh HTS -23.2 (no result: PGC1a acetyl inh)
O=C1NC(=S)S/C1=C\C=C\c1ccc([N+](=O)[O-])o1	Casp6 inh 96
O=C(NC[C@H]1CC[C@@H]2[C@@H](CN2S(=O)(=O)c2ccccc2[N+](=O)[O-])O1)C1CC1	none (no result: ARNT-TACC3 inh, rRNA inh HTS, PGC1a acetyl inh)
CCOC(=O)C1=CC[C@@H](c2ccc3ccccc3n2)[C@@H]1C(=O)c1ccccc1	none (no result: ARNT-TACC3 inh, rRNA inh HTS)
COc1ccc(S(=O)(=O)Nc2ccc3c(c2)CC(=O)N([C@H](C)CO)C[C@H](C)[C@@H](CN(C)S(=O)(=O)c2c(C)noc2C)O3)cc1	none
O=C(C1CC1)N1CCCCN2[C@H](CO)[C@H](c3ccc(-c4cccc(F)c4)cc3)[C@@H]2C1	none
O=S(=O)(Nc1ccc(-n2cccc2)cc1)c1ccc(Cl)c(Cl)c1	rRNA inh HTS -45.2
Cc1ccc(NC(=O)CN2CCN(Cc3ccccc3)CC2)c(Br)c1	rRNA inh HTS -22.8
COc1ccccc1NC(=O)N1CCCCN2[C@H](C1)[C@H](c1ccc(C#CC3CC3)cc1)[C@@H]2CO	none (no result: ARNT-TACC3 inh, rRNA inh HTS)
Cc1cccc(-c2cc(N3CCCN(C)CC3)n3nccc3n2)c1	S100A4 MyoIIA 111.7 (no result: ARNT-TACC3 inh)
C[C@@H]1CN([C@H](C)CO)S(=O)(=O)c2ccc(-c3cccc(C#N)c3)cc2O[C@H]1CN(C)C(=O)C1CC1	none
C=CCn1c(=S)sc2c(=O)[nH]cnc21	rRNA inh HTS -23 (no result: ARNT-TACC3 inh)
CCOc1ccccc1OCCCC(=O)Nc1ccc(S(=O)(=O)Nc2cc(C)nc(C)n2)cc1	ERAP1 inh 30
CCN(CC(=O)Nc1c(F)cccc1F)C(=O)CNC(=O)c1cccs1	S100A4 MyoIIA 87.2
O=C(O)CSc1cc(NS(=O)(=O)c2ccc(Br)cc2)c2ccccc2c1O	Casp6 inh 95, ARNT-TACC3 inh 97 (no result: PGC1a acetyl inh)
Cc1ccc(S(=O)(=O)Nc2ccc3c(c2)CC(=O)N([C@@H](C)CO)C[C@H](C)[C@H](CN(C)CC2CC2)O3)cc1	none
CC(C)C[C@@H]1NC(=O)[C@H]2C[C@@H](C(=O)NCCCCCN)[C@@H](c3cccc(OCCO)c3)N2C1=O	none (no result: ARNT-TACC3 inh, rRNA inh HTS)
CCc1ccccc1OCC(=O)OCC(=O)N1CC(=O)Nc2ccccc21	Casp6 inh 60 (no result: ARNT-TACC3 inh)
Cc1nc(NC(=O)c2ccc(F)cc2)sc1C(=O)Nc1ccc2c(c1)CCC2	none (no result: ERAP1 inh, S100A4 MyoIIA, Casp6 inh, rRNA inh HTS)
O=C(COc1ccc2c3c(c(=O)oc2c1)CCC3)NC1CCN(Cc2ccccc2)CC1	rRNA inh HTS -29
Cc1ccc2nc(N/C(=N/S(=O)(=O)c3cccs3)c3ccccc3Cl)sc2c1	rRNA inh HTS -32
C[C@@H]1CN([C@@H](C)CO)C(=O)c2cccc(NC(=O)c3ccncc3)c2O[C@@H]1CN(C)C(=O)Nc1ccc(C(F)(F)F)cc1	none
Cc1ccc(-c2csc(N3C(=N)SCC3=O)n2)cc1	none (no result: ARNT-TACC3 inh, PGC1a acetyl inh)
COc1cc(/C=C2\SC(=Nc3ccccc3)NC2=O)cc(Cl)c1O	none
CCOC(=O)c1ccc(Nc2ncnc3c2cnn3C)cc1	none
CCN(CC)S(=O)(=O)c1ccc(N/N=C/c2ccc(O)cc2O)nc1	ARNT-TACC3 inh 46.1 (no result: ERAP1 inh, S100A4 MyoIIA, Casp6 inh, rRNA inh HTS, PGC1a acetyl inh)
CCOC(=O)C1=Nc2cccc3c(O)ccc1c23	none (no result: ARNT-TACC3 inh, rRNA inh HTS, PGC1a acetyl inh)
O=C(N/N=C/c1sc2ccccc2c1O)c1ccccc1	ARNT-TACC3 inh 61 (no result: ERAP1 inh, S100A4 MyoIIA, Casp6 inh, rRNA inh HTS, PGC1a acetyl inh)
COc1ccc(NC(=O)Nc2ccc3c(c2)C(=O)N([C@H](C)CO)C[C@@H](C)[C@@H](CN(C)C(=O)NC2CCCCC2)OCCCC[C@@H](C)O3)cc1	none (no result: ARNT-TACC3 inh)
C[C@@H]1CCCCO[C@@H](CN(C)C(=O)C2CCCCC2)[C@H](C)CN([C@@H](C)CO)C(=O)c2cc(NC(=O)c3ccncc3)ccc2O1	none
COc1ccc(C(=O)N/N=C/c2sc3ccccc3c2O)cc1	ARNT-TACC3 inh 78 (no result: ERAP1 inh, S100A4 MyoIIA, Casp6 inh, rRNA inh HTS, PGC1a acetyl inh)
Cc1cccc(S(=O)(=O)N2CC[C@@H]3[C@@H](CO)Nc4ccc(C#Cc5cccnc5)cc4[C@@H]32)c1	none (no result: ARNT-TACC3 inh)
C[C@@H]1CN([C@@H](C)CO)C(=O)c2cc(NC(=O)Nc3cccc4ccccc34)ccc2O[C@@H](C)CCCCO[C@@H]1CN(C)C(=O)CCCN(C)C	none
CCN(c1ccccc1)S(=O)(=O)c1ccc(Cl)c(C(=O)OCC(=O)c2[nH]c(C)c(C(C)=O)c2C)c1	none
C[C@H](CO)N1C[C@H](C)[C@@H](CN(C)C(=O)NC2CCCC2)Oc2cc(-c3cncnc3)ccc2S1(=O)=O	none
COc1ccc(/C=C(\C#N)C(=O)NCc2cccnc2)cc1OC	ERAP1 inh 63
CCOC(=O)c1c(CSC(=N)N)n(C)c2cc(Br)c(OC(C)=O)cc12	rRNA inh HTS -27.0 (no result: PGC1a acetyl inh)
CS(=O)(=O)N1CCCC(C(=O)NCc2ccccn2)C1 (stereo unspecified)	PGC1a acetyl inh 47 (no result: Casp6 inh)
O=C(NC[C@H]1CC[C@H]2[C@H](CN2Cc2ccccc2F)O1)C1CCCCC1	none (no result: ARNT-TACC3 inh, rRNA inh HTS, PGC1a acetyl inh)
COc1ccc(CN2CCn3ncc(C(=O)Nc4ccccc4)c3C2=O)cc1	PGC1a acetyl inh 129.1 (no result: ERAP1 inh, S100A4 MyoIIA, Casp6 inh, rRNA inh HTS)
Cc1ccccc1NC(=S)N(Cc1ccccn1)Cc1ccccc1Cl	rRNA inh HTS -23
CN(C)CCn1c2ccccc2c2nc3ccc([N+](=O)[O-])cc3cc21	rRNA inh HTS -32 (no result: ARNT-TACC3 inh)
